The values below come from ChEMBL document CHEMBL2086271, “Bicyclic Cyclohexenones as Inhibitors of NF-κB Signaling” (ACS Med Chem Lett, 2012).

The source made the active and inactive calls. The calls are words filed in the database; no cut-off is given here.

Data set [1] deals with DU-145. Kind of data set: Cytotoxicity against human DU145 cells after 48 hrs by alamar blue assay. The class given is functional, cell-based. The procedure, abridged: (§1)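 Viability read by Alamar Blue staining after 48 h exposure to a range of concentrations. Vero (African green monkey kidney epithelial), RWPE-1, DU-145 and CCRF-CEM human cells were used. IC50 is reported as mean ± SD.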
(In general: Alamar Blue is a resazurin reagent that responds to reducing activity.)

Data set [2] relates to A549. The data set can be described thus: Inhibition of TNFalpha-induced NFkappaB in human A549 cells assessed as residual enzyme activity at 10 uM incubated for 30 mins prior to TNFalpha-induction measured after 7 hrs by luciferase reporter gene assay relative to control. Type of data set: cell-based. The procedure, abridged:
(§2)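 A549 human lung cells stably carry a luciferase reporter driven by six tandem consensus NF-κB sites. Signaling was induced with TNF-α, and compound was added at 100, 50 or 10 μM. Luciferase activity is expressed relative to the induced, DMSO-treated control, set at 100%. Mean ± SD reported.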
For orientation: In a reporter assay the amount or activity of a reporter protein is the signal.

In data set [3] the test system is DU-145. The data set can be described thus: Inhibition of NFkappaB in human DU145 cells assessed as TNFalpha-induced IL8 protein level at 100 uM by ELISA. The class given is cell-based. Summed up: (§3)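 DU-145 cells were dosed with compound (100 or 33 μM) or DMSO vehicle, then NF-κB was induced with TNF-α. Secreted IL-8 in the culture medium was quantified by ELISA, with noninduced and induced controls. Mean ± SEM reported.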
On the technique in general: In an ELISA, binding on a coated surface is turned into a signal by an enzyme label.

Data set [4] relates to A549. The data set can be described thus: Inhibition of TNFalpha-induced NFkappaB in human A549 cells assessed as residual enzyme activity at 50 uM incubated for 30 mins prior to TNFalpha-induction measured after 7 hrs by luciferase reporter gene assay relative to control. Type of data set: cell-based. Summed up: as §2
A short description of data set [5]: Cytotoxicity against human RWPE1 cells after 48 hrs by alamar blue assay. The note with it: RWPE-1, 48 h. Type of data set: cell-based. The procedure, abridged:
as §1

For data set [6], the system named is CCRF-CEM. Kind of data set: Cytotoxicity against human CCRF-CEM cells after 48 hrs by alamar blue assay. Type of data set: functional, cell-based. Summed up:
as §1

In data set [7] the test system is A549. The data set can be described thus: Inhibition of TNFalpha-induced NFkappaB in human A549 cells assessed as residual enzyme activity at 100 uM incubated for 30 mins prior to TNFalpha-induction measured after 7 hrs by luciferase reporter gene assay relative to control. The class given is cell-based. Summed up: as §2
The test system of another data set is Vero. Kind of data set: Cytotoxicity against african green monkey Vero cells after 48 hrs by alamar blue assay. The class given is cell-based. The following applies: Chlorocebus sabaeus. Summed up:
as §1

Data set [8] concerns CCRF-CEM. The data set can be described thus: Partial inhibition of IkappaB in human CCRF-CEM cells assessed as inhibition of PMA-induced NFkappaB p65 nuclear translocation at 25 uM incubated for 12 hrs prior to TNFalpha-induction measured after 4 hrs by Western blot analysis. Type of data set: cell-based.
Data set [9] concerns DU-145. The data set can be described thus: Inhibition of IkappaB in human DU145 cells assessed as inhibition of TNFalpha-induced NFkappaB p65 nuclear translocation at 100 uM incubated for 14 hrs prior to TNFalpha-induction measured after 2 hrs by Western blot analysis. The class given is cell-based.
Data set [10] relates to DU-145. The data set can be described thus: Inhibition of NFkappaB in human DU145 cells assessed as inhibition of TNFalpha-induced IL8 mRNA production at 33 uM by RT-PCR analysis. Type of data set: cell-based. Summed up:
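DU-145 cells were dosed with compound (100 or 33 μM) or DMSO vehicle, then induced with TNF-α. IL-8 mRNA was analysed by semiquantitative RT-PCR, with GAPDH as reference. Noninduced and induced cells served as controls.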

Data set [11] concerns DU-145. Kind of data set: Inhibition of NFkappaB in human DU145 cells assessed as inhibition of TNFalpha-induced IL8 protein production at 33 uM by ELISA. Type of data set: cell-based. Summed up:
as §3

The nature of data set [12]: Selectivity index, ratio of IC50 for human RWPE1 cells to IC50 for human DU145 cells. The class given is functional.
Data set [13] has as its system DU-145. The data set can be described thus: Ratio of cryptocaryone IC50 to compound IC50 for human DU145 cells. Type of data set: functional.
Data set [14] deals with DU-145. Kind of data set: Partial inhibition of IkappaB in human DU145 cells assessed as inhibition of TNFalpha-induced NFkappaB p65 nuclear translocation at 25 uM incubated for 14 hrs prior to TNFalpha-induction measured after 2 hrs by Western blot analysis. Type of data set: cell-based.
The subject of data set [15] is A549. The data set can be described thus: Cytotoxicity against human TNFalpha-induced A549 cells assessed as decrease in cell viability at 50 uM incubated for 30 mins prior to TNFalpha-induction measured after 7 hrs by alamar blue staining relative to control. The class given is cell-based. The following applies: a549, 7 h.
Data set [16] has as its system CCRF-CEM. Kind of data set: Inhibition of IkappaB in human CCRF-CEM cells assessed as inhibition of PMA-induced NFkappaB p65 nuclear translocation at 100 uM incubated for 12 hrs prior to TNFalpha-induction measured after 4 hrs by Western blot analysis. Type of data set: cell-based.
A short description of data set [17]: Solubility of the compound in DMEM media. The class given is physicochemical.

For the compound `CC(=O)O/C(=C1\CO[C@]2(C)CCC(=O)C[C@H]12)c1ccccc1` (racemic), the concentration for half-maximal inhibition (IC50) in the data set on DU-145 [1] (Homo sapiens, DU-145, 48 h) is more than 500 µM; in [5] it was more than 500 µM; with CCRF-CEM [6] (Homo sapiens, CCRF-CEM, 48 h), more than 500 µM; in the data set on Vero, more than 500 µM. Also, the Activity came out at 109% in the data set with A549 [2], 4900 pg/mL with DU-145 [3], 94.4% in the data set on A549 [4] and 76.1% with A549 [7].
For `CC(=O)O/C(=C1\CO[C@]2(C)C=CC(=O)C[C@H]12)c1ccccc1` (racemic), the IC50 in the data set on DU-145 [1] (Homo sapiens, DU-145, 48 h) is 33.7 µM; in [5], 14.8 µM; with CCRF-CEM [6] (Homo sapiens, CCRF-CEM, 48 h) it was 26.4 µM; with Vero it was more than 500 µM. The inhibition entry with CCRF-CEM [8], with DU-145 [9], with DU-145 [10], in the data set with DU-145 [14] and with CCRF-CEM [16] was “Active” throughout. The Activity in the data set on A549 [2] worked out at 90.9%; in the data set on DU-145 [11] it was 3480 pg/mL; in the data set on A549 [4] it was 61.6%; with A549 [15], 10%; with A549 [7], 33.9%. The “Ratio IC50” value worked out at 0.44 in data set [12] and 15 in the data set on DU-145 [13].
Consider `O=C1C[C@@H]2/C(=C(O)\C=C\c3ccccc3)C(=O)C=C[C@@H]2O1` [CRYPTOCARYONE], for which the IC50 with DU-145 [1] (Homo sapiens, DU-145, 48 h) was determined as 2.3 µM.
Take `CC(=O)O/C(C)=C1\CO[C@]2(c3ccccc3)C=CC(=O)C[C@H]12` (racemic; form 1) [listing 1 of 2 here]: the inhibition result in the data set with CCRF-CEM [8], with DU-145 [9], in the data set with DU-145 [10], with DU-145 [14] and in the data set with CCRF-CEM [16] was “Active” throughout. Further, the Activity with A549 [2] came out at 93.7%; with DU-145 [11] it was 2970 pg/mL; in the data set on A549 [4], 36.2%; with A549 [7] it was 17.3%.
With `CC(=O)O/C(C)=C1\CO[C@]2(C)C=C(Br)[C@H](O)C[C@H]12` (racemic), the inhibition result with A549 [2], in the data set with A549 [4] and in the data set with A549 [7] was “inactive” throughout.
For `CC(=O)O/C(C)=C1\CO[C@]2(C)C=C(Br)C(=O)C[C@H]12` (racemic), the inhibition entry in the data set with A549 [2], in the data set with A549 [4] and in the data set with A549 [7] was “inactive” each time.
For the compound `CC(=O)O/C(C)=C1\CO[C@]2(C)C=CC(=O)C[C@]12C` (racemic), the inhibition result with A549 [2], in the data set on A549 [4] and with A549 [7] was “inactive” throughout.
With `CC(=O)O/C(C)=C1\CO[C@]2(c3ccccc3)C=CC(=O)C[C@H]12` (racemic; form 2) [listing 1 of 2 here], the IC50 turned out to be 46 µM with DU-145 [1] (du-145) and 19 µM in the data set with CCRF-CEM [6] (Homo sapiens, CCRF-CEM, 48 h).
Regarding `CO[C@@]12C=C(Br)C(=O)C[C@@H]1/C(=C(/OC(C)=O)c1ccccc1)CC2` (racemic), the solubility entry in data set [17] is “Insoluble”.
With `CC(=O)O/C(C)=C1\CO[C@]2(c3ccccc3)C=CC(=O)C[C@H]12` (racemic; form 2) [listing 2 of 2 here], the Activity with A549 [4] came out at 18%.
Regarding `CC(=O)[C@H]1CO[C@]2(C)C=C(c3ccccc3)[C@H](O)C[C@H]12` (racemic), the inhibition entry with A549 [2], with A549 [4] and in the data set on A549 [7] was “inactive” in each case.
As to `CC(=O)O/C(C)=C1\CO[C@]2(C)C=C(C)C(=O)C[C@H]12` (racemic), the inhibition result with A549 [2], in the data set with A549 [4] and in the data set with A549 [7] was “inactive” throughout.
As to `CC(=O)O/C(C)=C1\CO[C@]2(c3ccccc3)C=CC(=O)C[C@H]12` (racemic; form 1) [listing 2 of 2 here], the IC50 in the data set with DU-145 [1] (Homo sapiens, DU-145, 48 h) was 35.9 µM; in data set [5] it was 98.8 µM; with CCRF-CEM [6] (ccrf-cem) it was 26.4 µM; in the data set with Vero it was more than 500 µM. The “Ratio IC50” value was 2.75 in data set [12] and 15 in the data set on DU-145 [13]. For the same compound, the Activity in the data set on A549 [15] is given as 5%.

The term IC50 denotes the concentration at which inhibition is half-maximal.
